Results published in ChEMBL document CHEMBL4049451, “Exploring the Role of N6-Substituents in Potent Dual Acting 5'-C-Ethyltetrazolyladenosine Derivatives: Synthesis, Binding, Functional Assays, and Antinociceptive Effects in Mice ∇” (J Med Chem, 2017).
Calls of active or inactive are those of the source. The calls are words filed in the database; no cut-off is given here.

Columns and labels:
Mus musculus [1] = test: Antinociceptive activity in formalin induced nociceptive mouse model assessed as reduction in nociceptive behavior at 1 mg/kg, ip administered 10 mins prior to formalin induction measured up to 7 mins in presence of adenosine A3 agonist 2Cl-IBMECA; assay type: functional, organism-based
How it was run: (§1)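 Mice, randomized, n = 8–10 per group; ip compound or vehicle (10% DMSO in 0.9% NaCl) 10 min before formalin (1.25% in saline, 30 μL) into dorsal hind paw. Lifting, licking, shaking, flinching timed every 5 min for 60 min; phase 1 0–7 min, phase 2 15–60 min; mean ± SEM.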

Mus musculus [2] = test: Antinociceptive activity in formalin induced nociceptive mouse model assessed as reduction in nociceptive behavior at 1 mg/kg, ip administered 10 mins prior to formalin induction measured for 15 to 60 mins in presence of adenosine A3 agonist 2Cl-IBMECA; assay type: functional, organism-based; how it was run: as §1
Mus musculus [3] = test: Antinociceptive activity in formalin induced nociceptive mouse model assessed as reduction in nociceptive behavior at 0.5 mg/kg, ip administered 10 mins prior to formalin induction measured up to 7 mins; assay type: functional, organism-based; how it was run: as §1
Mus musculus [4] = test: Antinociceptive activity in formalin induced nociceptive mouse model assessed as reduction in nociceptive behavior at 0.5 mg/kg, ip administered 10 mins prior to formalin induction measured for 15 to 60 mins; assay type: functional, organism-based; how it was run: as §1
Adenosine receptor A3 [5] = target: T1, Adenosine receptor A3 (Rattus norvegicus, UniProt P28647); test: Displacement of [3H]NECA from recombinant rat adenosine A3 receptor expressed in CHO cell membranes after 3 hrs by microbeta scintillation counting
T1 sequence (P28647 whole entry): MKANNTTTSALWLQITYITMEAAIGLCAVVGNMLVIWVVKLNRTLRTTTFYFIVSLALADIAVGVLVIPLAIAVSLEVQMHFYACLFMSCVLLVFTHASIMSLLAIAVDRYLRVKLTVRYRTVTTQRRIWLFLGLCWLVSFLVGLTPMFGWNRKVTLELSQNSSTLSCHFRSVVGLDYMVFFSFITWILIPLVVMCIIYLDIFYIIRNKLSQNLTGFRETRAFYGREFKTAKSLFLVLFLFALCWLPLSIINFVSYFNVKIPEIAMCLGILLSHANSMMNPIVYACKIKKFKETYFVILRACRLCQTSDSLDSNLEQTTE
How it was run: (§2)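 CHO membranes with stable human A1, A2A, A3 or rat A3 (1000g then 100 000g spin, stored -80 °C). Competition: hA1 1 nM [3H]CCPA, nonspecific with 1 mM theophylline; hA2A 10 nM [3H]NECA; hA3 1 nM [3H]HEMADO; rA3 30 nM [3H]NECA; latter three nonspecific with 100 μM R-PIA.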

[6] = Selectivity ratio of Ki for recombinant rat adenosine A3 receptor expressed in CHO cell membranes to Ki for recombinant human adenosine A3 receptor expressed in CHO cell membranes; assay type: cell-based; how it was run: as §2
Adenosine receptor A1 [7] = target: T2, Adenosine receptor A1 (Homo sapiens, UniProt P30542); test: Agonist activity at recombinant human adenosine A1 receptor expressed in CHO cell membranes assessed as inhibition of forskolin-stimulated adenylyl cyclase activity after 10 mins in presence of [alpha-32P]ATP; assay type: functional, cell-based
T2 sequence (P30542 whole entry): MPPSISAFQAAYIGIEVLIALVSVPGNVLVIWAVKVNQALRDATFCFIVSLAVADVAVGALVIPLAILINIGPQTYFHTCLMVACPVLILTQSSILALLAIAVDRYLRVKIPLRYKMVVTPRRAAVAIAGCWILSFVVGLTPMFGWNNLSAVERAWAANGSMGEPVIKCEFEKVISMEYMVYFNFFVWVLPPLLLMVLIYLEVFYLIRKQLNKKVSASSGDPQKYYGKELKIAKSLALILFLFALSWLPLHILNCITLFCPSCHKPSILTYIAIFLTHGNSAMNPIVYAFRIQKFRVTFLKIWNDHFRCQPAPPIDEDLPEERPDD
How it was run: (§3)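 hA1 in CHO cell membranes (single high-speed spin, resuspended in 50 mM Tris/HCl pH 7.4, used immediately); agonist inhibition of forskolin-stimulated adenylyl cyclase; efficacy relative to CCPA as reference full agonist (100%). Geometric means with 95% confidence intervals, n = 3.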

Adenosine receptor A1 [8] = target: T2, Adenosine receptor A1; test: Displacement of [3H]CCPA from recombinant human adenosine A1 receptor expressed in CHO cell membranes after 3 hrs by microbeta scintillation counting; how it was run: as §2
Adenosine receptor A2a [9] = target: T3, Adenosine receptor A2a (Homo sapiens, UniProt P29274); test: Displacement of [3H]NECA from recombinant human adenosine A2A receptor expressed in CHO cell membranes after 3 hrs by microbeta scintillation counting; how it was run: as §2
T3 sequence (P29274 whole entry): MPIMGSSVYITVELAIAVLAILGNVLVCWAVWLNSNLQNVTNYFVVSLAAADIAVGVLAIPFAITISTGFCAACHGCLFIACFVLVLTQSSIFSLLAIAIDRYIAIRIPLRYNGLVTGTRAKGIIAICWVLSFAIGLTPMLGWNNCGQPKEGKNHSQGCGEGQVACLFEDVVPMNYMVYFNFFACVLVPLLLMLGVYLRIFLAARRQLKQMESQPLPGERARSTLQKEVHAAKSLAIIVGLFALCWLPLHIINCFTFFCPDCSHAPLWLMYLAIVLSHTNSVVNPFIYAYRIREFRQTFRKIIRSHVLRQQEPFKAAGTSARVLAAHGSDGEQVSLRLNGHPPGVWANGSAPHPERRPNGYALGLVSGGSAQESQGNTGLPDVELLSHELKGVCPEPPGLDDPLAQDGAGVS

Adenosine receptor A3 [10] = target: T4, Adenosine receptor A3 (Homo sapiens, UniProt P0DMS8); test: Displacement of [3H]HEMADO from recombinant human adenosine […] receptor expressed in CHO cell membranes after 3 hrs by microbeta scintillation counting; how it was run: as §2
T4 sequence (P0DMS8 whole entry): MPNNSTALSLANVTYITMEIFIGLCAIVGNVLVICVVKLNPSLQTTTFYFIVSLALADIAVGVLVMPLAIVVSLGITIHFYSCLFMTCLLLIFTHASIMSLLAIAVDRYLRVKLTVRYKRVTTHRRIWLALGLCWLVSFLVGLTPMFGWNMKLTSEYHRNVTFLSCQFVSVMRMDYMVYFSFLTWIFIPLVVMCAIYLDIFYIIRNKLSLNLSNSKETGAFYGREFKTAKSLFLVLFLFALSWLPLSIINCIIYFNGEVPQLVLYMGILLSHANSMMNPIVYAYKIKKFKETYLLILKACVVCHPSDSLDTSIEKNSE

[11] = target: T5, Adenosine receptor A1 (Homo sapiens) (UniProt P30542); test: Partial agonist activity at recombinant human adenosine A1 receptor expressed in CHO cell membranes assessed as inhibition of forskolin-stimulated adenylyl cyclase activity after 10 mins in presence of [alpha-32P]ATP relative to CCPA; assay type: functional, cell-based; how it was run: as §3
T5 sequence (whole entry): T2 sequence (P30542 whole entry)

Adenosine receptor A2a [12] = target: T3, Adenosine receptor A2a; test: Agonist activity at recombinant human adenosine A2A receptor expressed in CHO cell membranes assessed as stimulation of adenylyl cyclase activity by [alpha-32P]ATP assay; assay type: functional, cell-based
How it was run: (§4)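 hA2A or hA2B in CHO cell membranes (one high-speed spin, pellet in 50 mM Tris/HCl pH 7.4, used immediately); agonist stimulation of adenylyl cyclase gives EC50; partial agonism judged as efficacy against 100 μM NECA as full agonist. Geometric means, 95% confidence intervals, n = 3.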

Adenosine receptor A2b = target: T6, Adenosine receptor A2b (Homo sapiens, UniProt P29275); test: Agonist activity at recombinant human adenosine A2B receptor expressed in CHO cell membranes assessed as stimulation of adenylyl cyclase activity by [alpha-32P]ATP assay; assay type: functional, cell-based; how it was run: as §4
T6 sequence (P29275 whole entry): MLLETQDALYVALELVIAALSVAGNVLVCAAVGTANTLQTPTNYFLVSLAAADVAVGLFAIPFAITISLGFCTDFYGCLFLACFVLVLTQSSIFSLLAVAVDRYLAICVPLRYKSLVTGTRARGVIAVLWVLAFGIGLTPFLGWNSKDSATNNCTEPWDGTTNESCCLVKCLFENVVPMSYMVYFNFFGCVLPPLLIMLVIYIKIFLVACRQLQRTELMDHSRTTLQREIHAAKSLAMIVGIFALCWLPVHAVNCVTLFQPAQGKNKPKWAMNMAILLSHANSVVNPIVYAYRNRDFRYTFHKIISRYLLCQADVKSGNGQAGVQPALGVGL

Adenosine receptor A3 [13] = target: T4, Adenosine receptor A3; test: Antagonist activity at recombinant human adenosine A3 receptor expressed in CHO cell membranes assessed as reversal of NECA-mediated inhibition of adenylyl cyclase activity after 10 mins by [alpha-32P]ATP assay; assay type: functional, cell-based
Adenosine receptor A2a [14] = target: T3, Adenosine receptor A2a; test: Agonist activity at recombinant human adenosine A2A receptor expressed in CHO cell membranes assessed as stimulation of adenylyl cyclase activity relative to NECA; assay type: functional, cell-based; how it was run: as §4
[15] = target: T7, Adenosine receptor A2b (Homo sapiens) (UniProt P29275); test: Agonist activity at recombinant human adenosine A2B receptor expressed in CHO cell membranes assessed as stimulation of adenylyl cyclase activity relative to NECA; assay type: functional, cell-based; how it was run: as §4
T7 sequence (whole entry): T6 sequence (P29275 whole entry)

Homo sapiens [16] = species on record: Homo sapiens; test: Selectivity ratio of Ki for recombinant human adenosine A2A receptor expressed in CHO cell membranes to Ki for recombinant human adenosine A1 receptor expressed in CHO cell membranes; assay type: cell-based; how it was run: as §2
Homo sapiens [17] = species on record: Homo sapiens; test: Selectivity ratio of Ki for recombinant human adenosine A2A receptor expressed in CHO cell membranes to Ki for recombinant human adenosine A3 receptor expressed in CHO cell membranes; assay type: cell-based; how it was run: as §2
[18] = target: Adenosine receptors; A1 & A3 (Homo sapiens) (UniProt P30542+P0DMS8); test: Selectivity ratio of Ki for recombinant human adenosine A3 receptor expressed in CHO cell membranes to Ki for recombinant human adenosine A1 receptor expressed in CHO cell membranes; assay type: cell-based; how it was run: as §2
Mus musculus [19] = test: Antinociceptive activity in formalin induced nociceptive mouse model at 1 mg/kg, ip administered 10 mins prior to formalin induction measured up to 60 mins; assay type: functional, organism-based; how it was run: as §1
Mus musculus [20] = test: Antinociceptive activity in formalin induced nociceptive mouse model assessed as reduction in late nociceptive behavior at 0.5 mg/kg, ip administered 10 mins prior to formalin induction measured for 15 to 60 mins in presence of adenosine A3 receptor antagonist MRS1334; assay type: functional, organism-based; how it was run: as §1
Mus musculus [21] = test: Antinociceptive activity in formalin induced nociceptive mouse model assessed as inhibition of nociceptive behavior at 0.3 mg/kg, ip administered 10 mins prior to formalin induction measured for 15 to 60 mins in presence of adenosine A3 agonist 2Cl-IBMECA; assay type: functional, organism-based; how it was run: as §1
Mus musculus [22] = test: Antinociceptive activity in formalin induced nociceptive mouse model assessed as reduction in nociceptive behavior at 0.3 mg/kg, ip administered 10 mins prior to formalin induction measured up to 7 mins in presence of adenosine A3 agonist 2Cl-IBMECA; assay type: functional, organism-based; how it was run: as §1
Mus musculus [23] = test: Antinociceptive activity in formalin induced nociceptive mouse model assessed as reduction in late nociceptive behavior administered via ip 10 mins prior to formalin induction measured for 15 to 60 mins; assay type: functional, organism-based; how it was run: as §1
[24] = target: T5, Adenosine receptor A1 (Homo sapiens); test: Agonist activity at recombinant human adenosine A1 receptor expressed in CHO cell membranes assessed as inhibition of forskolin-stimulated adenylyl cyclase activity after 10 mins relative to CCPA; assay type: functional, cell-based; how it was run: as §3
[25] = Lipophilicity, log P of the compound; assay type: physicochemical; conditions: octanol/water

Ki (Adenosine receptor A3 [5])	EC50 (Adenosine receptor A1 [7])	Ki (Adenosine receptor A1 [8])	Ki (Adenosine receptor A2a [9])	Ki (Adenosine receptor A3 [10])	EC50 (Adenosine receptor A2a [12])	EC50 (Adenosine receptor A2b)	EC50 (Adenosine receptor A3 [13])	Efficacy (Adenosine receptor A2a [14])	Efficacy [15]	Ratio Ki [18]	logP [25]	Compound	Ratio Ki [6]	Ratio Ki (Homo sapiens [16])	Ratio Ki (Homo sapiens [17])	Activity (Mus musculus [19])	other results
6.1 nM	27.4 nM	0.768 nM	16.8 nM	0.532 nM	2.87 nM	235 nM	2.38 nM	> 90%	> 90%	0.69		CCn1nnc([C@H]2O[C@@H](n3cnc4c(NCc5cccc(I)c5)ncnc43)C(O)C2O)n1 (single isomer, unassigned)	12	22	32		inhibition [11]: 87%
2.69 nM	58.5 nM	1.41 nM	29.8 nM	0.386 nM	6.71 nM	592 nM	2.2 nM	> 90%	> 90%	0.27	2.57	CCn1nnc([C@H]2O[C@@H](n3cnc4c(NCc5cccc(Cl)c5)ncnc43)[C@H](O)[C@@H]2O)n1	6.9	21	77		Activity (Mus musculus [23]): Dose-dependent effect; Efficacy [24]: > 90%

The remaining lines, values behind:

Compound	Ki (Adenosine receptor A3 [5])	EC50 (Adenosine receptor A1 [7])	Ki (Adenosine receptor A1 [8])	Ki (Adenosine receptor A2a [9])	Ki (Adenosine receptor A3 [10])	EC50 (Adenosine receptor A2a [12])	EC50 (Adenosine receptor A2b)	EC50 (Adenosine receptor A3 [13])	Efficacy (Adenosine receptor A2a [14])	Efficacy [15]	Ratio Ki [18]	logP [25]	Ratio Ki [6]	Ratio Ki (Homo sapiens [16])	Ratio Ki (Homo sapiens [17])	Activity (Mus musculus [19])	other results
O[C@@H]1[C@H](O)[C@@H](CCl)O[C@H]1n1cnc2c(NC3C[C@@H]4CC[C@@H]3C4)ncnc21 (mixture of isomers)																	Activity (Mus musculus [1]): Active; Activity (Mus musculus [2]): Active; Activity (Mus musculus [3]): inactive; Activity (Mus musculus [4]): inactive
CCn1nnc([C@H]2O[C@@H](n3cnc4c(NC)ncnc43)[C@H](O)[C@@H]2O)n1	484 nM															Dose-dependent effect	Activity (Mus musculus [20]): inactive; inhibition (Mus musculus [21]): Active; Activity (Mus musculus [22]): Active
CCn1nnc([C@H]2O[C@@H](n3cnc4c(NCc5cccc(I)c5)nc(Cl)nc43)[C@H](O)[C@@H]2O)n1	2.53 nM											4.06				inactive	
